≈ marks a conversion by molar mass, not a printed value. Calls of active or inactive are those of the source. The rule behind the calls is not given here.
Legend:
Plutella xylostella = test: Pesticidal activity against Plutella xylostella (diamondback moth) second-instar larvae grown on cruciferous vegetables leaves leaves as pest mortality at 600 mg/L measured 48 hr post compound exposure; assay type: functional
How it was run: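 Over 20 second-instar larvae on cruciferous vegetable leaves dipped 5 s in compound diluted in distilled water containing 0.05% Triton X-100, excess liquid removed. Kept in illumination box at 25 ± 1 °C; mortality recorded 48 h after treatment. Each test in triplicate.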

Tetranychus cinnabarinus [1] = test: Pesticidal activity against Tetranychus cinnabarinus (carmine spider mite) third- instar larvae grown on Phaseolus vulgaris leaves assessed as pest mortality at 600 mg/L measured 48 hr post compound exposure; assay type: functional
How it was run: (§1)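 More than 20 third-instar mite larvae on Phaseolus vulgaris leaves dipped 5 s in compound solutions (water with 0.05% Triton X-100), excess liquor removed. Larvae held at 25 ± 1 °C in illumination box; mortality read at 48 h. Primary screen at 600 mg L⁻¹, follow-up at 400, 200, 100, 50 and 25 mg L⁻¹ with LC50 calculated. Triplicate tests.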

Aphis gossypii = test: Pesticidal activity against Aphis gossypii (cotton aphid) third-instar nymphae grown on tender Hibiscus syriacus leaves assessed as pest mortality at 600 mg/L measured 24 hr post compound exposure; assay type: functional; conditions: in Hibiscus syriacus
How it was run: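 Leaf-dip bioassay: over 30 healthy apterous third-instar nymphs on tender Hibiscus syriacus leaves dipped 5 s in compound diluted in distilled water with 0.05% Triton X-100, excess fluid removed. Held in illumination box at 25 ± 1 °C; mortality scored after 24 h. Tests in triplicate.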

Tetranychus cinnabarinus [2] = test: Pesticidal activity against Tetranychus cinnabarinus (carmine spider mite) third- instar larvae grown on Phaseolus vulgaris leaves assessed as conversion of corpus colour to black at 25 to 400 mg/L measured 48 hr post compound exposure; assay type: functional, organism-based
How it was run: (§2)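 Mite larvae (>20 third-instar on Phaseolus vulgaris leaves) leaf-dipped 5 s in compound at 400, 200, 100, 50 or 25 mg L⁻¹ in water with 0.05% Triton X-100, kept at 25 ± 1 °C. Movement of larvae observed at 1 h; corpse colour change to black observed at 48 h after treatment.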

Tetranychus cinnabarinus [3] = test: Pesticidal activity against Tetranychus cinnabarinus (carmine spider mite) third- instar larvae grown on Phaseolus vulgaris leaves assessed as reduction in larval movement at 25 to 400 mg/L measured 1 hr post compound exposure; assay type: functional, organism-based; how it was run: as §2
Tetranychus cinnabarinus [4] = test: Pesticidal activity against Tetranychus cinnabarinus (carmine spider mite) third- instar larvae grown on Phaseolus vulgaris leaves assessed as pest mortality measured 48 hr post compound exposure; assay type: functional; how it was run: as §1
Tetranychus cinnabarinus [5] = test: Pesticidal activity against Tetranychus cinnabarinus (carmine spider mite) third- instar larvae grown on Phaseolus vulgaris leaves assessed as pest mortality at 25 mg/L measured 48 hr post compound exposure; assay type: functional; how it was run: as §1
Tetranychus cinnabarinus [6] = test: Pesticidal activity against Tetranychus cinnabarinus (carmine spider mite) third- instar larvae grown on Phaseolus vulgaris leaves assessed as pest mortality at 100 mg/L measured 48 hr post compound exposure; assay type: functional; how it was run: as §1
Tetranychus cinnabarinus [7] = test: Pesticidal activity against Tetranychus cinnabarinus (carmine spider mite) third- instar larvae grown on Phaseolus vulgaris leaves assessed as pest mortality at 400 mg/L measured 48 hr post compound exposure; assay type: functional; how it was run: as §1
Tetranychus cinnabarinus [8] = test: Pesticidal activity against Tetranychus cinnabarinus (carmine spider mite) third- instar larvae grown on Phaseolus vulgaris leaves assessed as pest mortality at 50 mg/L measured 48 hr post compound exposure; assay type: functional; how it was run: as §1
Tetranychus cinnabarinus [9] = test: Pesticidal activity against Tetranychus cinnabarinus (carmine spider mite) third- instar larvae grown on Phaseolus vulgaris leaves assessed as pest mortality at 200 mg/L measured 48 hr post compound exposure; assay type: functional; how it was run: as §1

Row | SMILES | mortality at 600 µg/mL (Plutella xylostella) | mortality at 600 µg/mL (Tetranychus cinnabarinus [1]) | mortality at 600 µg/mL (Aphis gossypii) | further results
1 | Cc1cccc(C(=O)NNCc2cccc(C(F)(F)F)c2)c1NC(=O)CC(C)(C)C | 40% | 57.9% | 94.2% | –
2 | Cc1cc(Cl)cc(C(=O)NNCc2ccccc2)c1NC(=O)C(C)(C)CCl | 52% | 50.9% | 68.5% | –
3 | Cc1cccc(C(=O)NNCc2ccccc2Cl)c1NC(=O)C(C)(C)C | 64% | 5.9% | 92.2% | –
4 | Cc1cc(Cl)cc(C(=O)NNCc2ccc(Cl)cc2Cl)c1NC(=O)C(C)(C)C | 64% | 69% | 77.8% | –
5 | Cc1cc(Cl)cc(C(=O)NNCc2ccccc2)c1NC(=O)CC(C)(C)C | 94% | 70.1% | 70.4% | –
6 | Cc1cc(Cl)cc(C(=O)NNCc2cccc(C(F)(F)F)c2)c1NC(=O)CC(C)(C)C | 76% | 77.2% | 58.3% | –
7 | Cc1cc(Br)cc(C(=O)NNCc2cccc(C(F)(F)F)c2)c1NC(=O)C(C)(C)C | 16% | 19.8% | 54.2% | –
8 | Cc1cc(Cl)cc(C(=O)NNCc2cccc(C(F)(F)F)c2)c1NC(=O)C(C)(C)CCl | 52% | 61.8% | 5.1% | –
9 | Cc1cc(Cl)cc(C(=O)NNCc2ccccc2F)c1NC(=O)C(C)(C)C | 76% | 80.5% | 38.9% | –
10 | Cc1cc(Br)cc(C(=O)NNCc2ccccc2)c1NC(=O)C(C)(C)C | 50% | 64.9% | 86.1% | –
11 | CC(C)(C)C(=O)Nc1ccc(Cl)cc1C(=O)NNCc1cccc(C(F)(F)F)c1 | 28% | 73.8% | 28.9% | –
12 | Cc1cc(Br)cc(C(=O)NNCc2ccccc2)c1NC(=O)C(C)(C)CCl | 52% | 20.3% | 84.6% | –
13 | Cc1cc(Cl)cc(C(=O)NNCc2ccc(Cl)cc2Cl)c1NC(=O)CC(C)(C)C | 88% | 88.8% | 62% | –
14 | Cc1cc(Cl)cc(C(=O)NNCc2cccc(C(F)(F)F)c2)c1NC(=O)C(C)(C)C | 40% | 8.6% | 68.3% | –
15 | Cc1cc(Cl)cc(C(=O)NNCc2ccc(Cl)nc2)c1NC(=O)C(C)(C)C | 50% | 81.3% | 24.2% | –
16 | CC(C)(C)C(=O)Nc1ccc(Cl)cc1C(=O)NNCc1ccc(F)cc1 | – | 73.8% | 91.3% | –
17 | Cc1cccc(C(=O)NNCc2cccc(C(F)(F)F)c2)c1NC(=O)C(C)(C)C | 64% | 46.8% | 75% | –
18 | Cc1cc(Cl)cc(C(=O)NNCc2ccc(F)cc2)c1NC(=O)C(C)(C)CCl | 64% | 67% | 81.5% | –
19 | Cc1cc(Cl)cc(C(=O)NNCc2ccccc2Cl)c1NC(=O)CC(C)(C)C | 52% | 100% | 65.5% | Activity (Tetranychus cinnabarinus [2]): Active; Activity (Tetranychus cinnabarinus [3]): Active; LC50 (Tetranychus cinnabarinus [4]): 27.9 µg/mL (≈ 66.1 µM); mortality at 25 µg/mL (Tetranychus cinnabarinus [5]): 38.4%; mortality at 100 µg/mL (Tetranychus cinnabarinus [6]): 80.4%; mortality at 400 µg/mL (Tetranychus cinnabarinus [7]): 92.2%; mortality at 50 µg/mL (Tetranychus cinnabarinus [8]): 74.1%; mortality at 200 µg/mL (Tetranychus cinnabarinus [9]): 86.4%
20 | Cc1cccc(C(=O)NNCc2ccccc2)c1NC(=O)C(C)(C)CCl | 52% | 79.3% | 95.6% | –
21 | Cc1cc(Br)cc(C(=O)NNCc2ccccc2)c1NC(=O)CC(C)(C)C | 22% | 78.1% | 96.6% | –
22 | Cc1cc(Br)cc(C(=O)NNCc2ccc(Cl)cc2Cl)c1NC(=O)C(C)(C)C | 34% | 77% | 90.2% | –
